The values that follow come from ChEMBL document CHEMBL4354843, “Structure-Based Design of a Potent and Selective Covalent Inhibitor for SRC Kinase That Targets a P-Loop Cysteine” (J Med Chem, 2020).

Assay [1] concerns the target Serine/threonine-protein kinase 38-like (Homo sapiens) (UniProt Q9Y2H1). Briefly: Binding affinity to wild-type human partial length NDR2 (N34 to E447 residues) expressed in bacterial expression system assessed as residual binding level at 1 uM by Kinomescan method relative to control. A digest of the protocol:
(§1)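 Active-site-directed competition binding panel of 468 kinases (KinomeScan), compound at 1 μM. The read-out is kinase remaining bound, given as a percentage of the DMSO control. […]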

The target of assay [2] is Tyrosine-protein kinase FRK (Homo sapiens) (UniProt P42685). Description: Binding affinity to wild-type human partial length FRK (A215 to F503 residues) expressed in bacterial expression system assessed as residual binding level at 1 uM by Kinomescan method relative to control. A digest of the protocol:
as §1

For assay [3], the target named is Ephrin type-A receptor 6 (Homo sapiens) (UniProt Q9UF33). Briefly: Binding affinity to wild-type human partial length EPHA6 (Y700 to E1046 residues) expressed in bacterial expression system assessed as residual binding level at 1 uM by Kinomescan method relative to control.
The target in assay [4] is Non-receptor tyrosine-protein kinase TYK2 (Homo sapiens) (UniProt P29597). Description: Binding affinity to wild-type human partial length TYK2 JH2 pseudokinase domain (G556 to D888 residues) expressed in mammalian expression system assessed as residual binding level at 1 uM by Kinomescan method relative to control.
Assay [5] deals with Mitogen-activated protein kinase 9 (Homo sapiens) (UniProt P45984). Description: Binding affinity to wild-type human full length JNK2 (M1 to Q382 residues) expressed in mammalian expression system assessed as residual binding level at 1 uM by Kinomescan method relative to control. A digest of the protocol:
(§2)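 KinomeScan, an active site-directed competition binding panel of 468 kinases. The test compound was at 1 μM. The readout is remaining kinase binding as a percentage of the DMSO control. Scores above 35% were treated as weak binding and not listed.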

Assay [6] addresses Mitogen-activated protein kinase 6 (Homo sapiens) (UniProt Q16659). Briefly: Binding affinity to wild-type human partial length ERK3 (M1 to P413 residues) expressed in bacterial expression system assessed as residual binding level at 1 uM by Kinomescan method relative to control.
For assay [7], the system named is Mast/stem cell growth factor receptor Kit (Homo sapiens), P10721 [D816H]. Description: Binding affinity to human partial length KIT D816H mutant (I571 to D952 residues) expressed in mammalian expression system assessed as residual binding level at 1 uM by Kinomescan method relative to control. A digest of the protocol:
(§3)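 KinomeScan active site-directed competition binding panel (468 kinases), compound tested at 1 μM. Result expressed as remaining kinase signal versus DMSO control (percent of control).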

In assay [8] the target is Serine/threonine-protein kinase 17B (Homo sapiens) (UniProt O94768). Description: Binding affinity to wild-type human full length DRAK2 (M1 to C372 residues) expressed in bacterial expression system assessed as residual binding level at 1 uM by Kinomescan method relative to control. A digest of the protocol: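 Active-site-directed KinomeScan competition binding panel covering 468 kinases, compound tested at 1 μM. Each readout is the kinase signal remaining with compound, expressed as a percentage of the DMSO control. […]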

For assay [9], the target named is Ankyrin repeat and protein kinase domain-containing protein 1 (Homo sapiens) (UniProt Q8NFD2). Briefly: Binding affinity to wild-type human partial length ANKK1 (M1 to A305 residues) expressed in mammalian expression system assessed as residual binding level at 1 uM by Kinomescan method relative to control. A digest of the protocol:
as §2

The target in assay [10] is Serine/threonine-protein kinase PAK 5 (Homo sapiens) (UniProt Q9P286). Briefly: Binding affinity to wild-type human partial length PAK7 (Y400 to H719 residues) expressed in bacterial expression system assessed as residual binding level at 1 uM by Kinomescan method relative to control.
For assay [11], the target named is Mitogen-activated protein kinase kinase kinase 15 (Homo sapiens) (UniProt Q6ZN16). Description: Binding affinity to wild-type human partial length MAP3K15 (T625 to L932 residues) expressed in mammalian expression system assessed as residual binding level at 1 uM by Kinomescan method relative to control. A digest of the protocol:
as §1

The target in assay [12] is Calcium/calmodulin-dependent protein kinase kinase 2 (Homo sapiens) (UniProt Q96RR4). Description: Binding affinity to wild-type human partial length CAMKK2 (D65 to V471 residues) expressed in bacterial expression system assessed as residual binding level at 1 uM by Kinomescan method relative to control.
Assay [13] concerns Receptor-type tyrosine-protein kinase FLT3 (Homo sapiens), P36888 [UNDEFINED MUTATION]. Description: Binding affinity to human partial length FLT3 ITD/F691L double mutant expressed in bacterial expression system assessed as residual binding level at 1 uM by Kinomescan method relative to control. A digest of the protocol:
as §3

The target of assay [14] is Mast/stem cell growth factor receptor Kit (Homo sapiens) (UniProt P10721). Briefly: Binding affinity to wild-type human partial length autoinhibited KIT (Y545 to D952 residues) expressed in mammalian expression system assessed as residual binding level at 1 uM by Kinomescan method relative to control.
Sequence of Mast/stem cell growth factor receptor Kit (Homo sapiens) (P10721 whole entry, the tested form may be a part): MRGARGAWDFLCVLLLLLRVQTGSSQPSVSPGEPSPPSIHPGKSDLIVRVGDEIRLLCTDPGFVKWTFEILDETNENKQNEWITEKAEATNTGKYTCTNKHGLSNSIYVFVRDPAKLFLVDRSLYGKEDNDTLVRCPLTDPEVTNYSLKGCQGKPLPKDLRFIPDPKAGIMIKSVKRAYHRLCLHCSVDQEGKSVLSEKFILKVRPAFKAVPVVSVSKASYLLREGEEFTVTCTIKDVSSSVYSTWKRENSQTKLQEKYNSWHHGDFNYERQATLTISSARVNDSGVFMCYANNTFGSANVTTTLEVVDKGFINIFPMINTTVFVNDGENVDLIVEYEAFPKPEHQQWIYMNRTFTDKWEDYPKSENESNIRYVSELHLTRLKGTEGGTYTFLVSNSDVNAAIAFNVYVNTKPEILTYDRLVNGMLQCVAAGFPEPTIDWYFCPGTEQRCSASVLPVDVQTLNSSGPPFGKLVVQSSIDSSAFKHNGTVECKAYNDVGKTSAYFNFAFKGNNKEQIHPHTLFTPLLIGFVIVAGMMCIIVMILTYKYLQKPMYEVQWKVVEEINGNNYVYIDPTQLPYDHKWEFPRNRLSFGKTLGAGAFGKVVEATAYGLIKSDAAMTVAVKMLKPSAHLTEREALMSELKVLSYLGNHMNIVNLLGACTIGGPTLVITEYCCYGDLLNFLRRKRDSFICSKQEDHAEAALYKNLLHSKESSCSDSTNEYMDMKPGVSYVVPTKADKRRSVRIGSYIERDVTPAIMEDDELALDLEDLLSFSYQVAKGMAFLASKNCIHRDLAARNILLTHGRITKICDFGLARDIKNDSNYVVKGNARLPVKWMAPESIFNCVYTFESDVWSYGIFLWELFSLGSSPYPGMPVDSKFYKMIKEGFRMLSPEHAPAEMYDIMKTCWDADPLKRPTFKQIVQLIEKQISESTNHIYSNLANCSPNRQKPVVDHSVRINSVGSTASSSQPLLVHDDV
For assay [15], the target named is Serine/threonine-protein kinase 24 (Homo sapiens) (UniProt Q9Y6E0). Description: Binding affinity to wild-type human partial length MST3 (A30 to S311 residues) expressed in bacterial expression system assessed as residual binding level at 1 uM by Kinomescan method relative to control.
Sequence of Serine/threonine-protein kinase 24 (Homo sapiens) (Q9Y6E0 whole entry, looked up, the tested form may be a part): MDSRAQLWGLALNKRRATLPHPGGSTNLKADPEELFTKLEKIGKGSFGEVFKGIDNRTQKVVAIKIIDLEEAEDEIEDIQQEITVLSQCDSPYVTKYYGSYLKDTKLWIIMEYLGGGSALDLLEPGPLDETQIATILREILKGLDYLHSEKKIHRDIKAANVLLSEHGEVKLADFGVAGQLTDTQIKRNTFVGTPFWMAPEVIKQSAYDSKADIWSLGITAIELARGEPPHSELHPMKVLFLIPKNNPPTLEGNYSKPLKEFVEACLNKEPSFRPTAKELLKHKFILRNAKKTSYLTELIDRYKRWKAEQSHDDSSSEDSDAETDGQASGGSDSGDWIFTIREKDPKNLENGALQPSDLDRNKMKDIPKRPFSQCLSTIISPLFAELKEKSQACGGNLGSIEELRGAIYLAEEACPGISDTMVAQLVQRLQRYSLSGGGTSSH
The test system of assay [16] is Epidermal growth factor receptor (Homo sapiens), P00533 [UNDEFINED MUTATION]. Briefly: Binding affinity to human partial length EGFR S752-I759del mutant expressed in bacterial expression system assessed as residual binding level at 1 uM by Kinomescan method relative to control. A digest of the protocol: as §3
Sequence of Epidermal growth factor receptor (Homo sapiens), P00533 [UNDEFINED MUTATION] (P00533 whole entry, looked up, stated change not applied, the tested form may be a part): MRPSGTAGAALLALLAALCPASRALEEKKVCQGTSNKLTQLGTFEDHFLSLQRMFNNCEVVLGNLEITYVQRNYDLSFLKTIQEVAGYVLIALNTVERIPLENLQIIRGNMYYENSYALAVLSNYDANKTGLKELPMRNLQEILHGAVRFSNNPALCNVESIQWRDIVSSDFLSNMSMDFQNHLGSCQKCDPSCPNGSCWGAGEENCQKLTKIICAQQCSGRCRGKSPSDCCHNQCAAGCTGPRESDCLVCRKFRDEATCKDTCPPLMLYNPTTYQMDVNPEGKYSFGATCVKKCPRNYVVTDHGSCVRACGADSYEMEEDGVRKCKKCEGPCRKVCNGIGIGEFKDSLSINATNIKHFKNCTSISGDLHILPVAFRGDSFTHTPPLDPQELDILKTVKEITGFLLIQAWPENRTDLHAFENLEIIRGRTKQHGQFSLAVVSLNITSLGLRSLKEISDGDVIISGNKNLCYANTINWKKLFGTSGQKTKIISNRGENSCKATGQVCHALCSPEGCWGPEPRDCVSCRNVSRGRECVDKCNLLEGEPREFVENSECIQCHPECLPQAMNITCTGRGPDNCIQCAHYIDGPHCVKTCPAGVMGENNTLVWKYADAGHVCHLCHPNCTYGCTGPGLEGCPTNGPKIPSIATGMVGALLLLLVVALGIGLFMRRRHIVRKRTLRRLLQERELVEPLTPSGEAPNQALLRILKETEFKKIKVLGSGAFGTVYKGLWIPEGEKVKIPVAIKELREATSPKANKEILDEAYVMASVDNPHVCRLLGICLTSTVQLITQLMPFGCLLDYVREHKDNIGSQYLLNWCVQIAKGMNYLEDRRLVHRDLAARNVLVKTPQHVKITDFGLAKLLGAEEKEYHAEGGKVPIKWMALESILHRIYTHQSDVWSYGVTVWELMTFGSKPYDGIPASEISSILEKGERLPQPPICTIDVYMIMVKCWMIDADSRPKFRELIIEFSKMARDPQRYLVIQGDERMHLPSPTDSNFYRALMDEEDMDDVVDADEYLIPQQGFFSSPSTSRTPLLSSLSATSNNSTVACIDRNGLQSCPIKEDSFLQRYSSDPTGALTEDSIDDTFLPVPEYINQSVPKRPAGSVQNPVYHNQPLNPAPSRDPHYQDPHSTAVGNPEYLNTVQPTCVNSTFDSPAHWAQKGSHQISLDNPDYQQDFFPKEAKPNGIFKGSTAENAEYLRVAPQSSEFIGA
Assay [17] has as its target Insulin receptor-related protein (Homo sapiens) (UniProt P14616). Briefly: Binding affinity to wild-type human partial length INSRR (R950 to E1278 residues) expressed in bacterial expression system assessed as residual binding level at 1 uM by Kinomescan method relative to control.
Assay [18] deals with Mast/stem cell growth factor receptor Kit (Homo sapiens), P10721 [L576P]. Description: Binding affinity to human partial length KIT L576P mutant (Y545 to D952 residues) expressed in bacterial expression system assessed as residual binding level at 1 uM by Kinomescan method relative to control. A digest of the protocol:
as §3

Assay [19] relates to Receptor-type tyrosine-protein kinase FLT3 (Homo sapiens), P36888 [N841I]. Description: Binding affinity to human partial length FLT3 N841I mutant (V592 to Y969 residues) expressed in bacterial expression system assessed as residual binding level at 1 uM by Kinomescan method relative to control. A digest of the protocol:
as §3

Assay [20] deals with Dual specificity tyrosine-phosphorylation-regulated kinase 1A (Homo sapiens) (UniProt Q13627). Description: Binding affinity to wild-type human partial length DYRK1A (H129 to S509 residues) expressed in mammalian expression system assessed as residual binding level at 1 uM by Kinomescan method relative to control.
Assay [21] concerns the target Serine/threonine-protein kinase TAO2 (Homo sapiens) (UniProt Q9UL54). Description: Binding affinity to wild-type human partial length TAOK2 (M1 to A320 residues) expressed in mammalian expression system assessed as residual binding level at 1 uM by Kinomescan method relative to control.

Sequence of Serine/threonine-protein kinase TAO2 (Homo sapiens) (Q9UL54 whole entry, the tested form may be a part): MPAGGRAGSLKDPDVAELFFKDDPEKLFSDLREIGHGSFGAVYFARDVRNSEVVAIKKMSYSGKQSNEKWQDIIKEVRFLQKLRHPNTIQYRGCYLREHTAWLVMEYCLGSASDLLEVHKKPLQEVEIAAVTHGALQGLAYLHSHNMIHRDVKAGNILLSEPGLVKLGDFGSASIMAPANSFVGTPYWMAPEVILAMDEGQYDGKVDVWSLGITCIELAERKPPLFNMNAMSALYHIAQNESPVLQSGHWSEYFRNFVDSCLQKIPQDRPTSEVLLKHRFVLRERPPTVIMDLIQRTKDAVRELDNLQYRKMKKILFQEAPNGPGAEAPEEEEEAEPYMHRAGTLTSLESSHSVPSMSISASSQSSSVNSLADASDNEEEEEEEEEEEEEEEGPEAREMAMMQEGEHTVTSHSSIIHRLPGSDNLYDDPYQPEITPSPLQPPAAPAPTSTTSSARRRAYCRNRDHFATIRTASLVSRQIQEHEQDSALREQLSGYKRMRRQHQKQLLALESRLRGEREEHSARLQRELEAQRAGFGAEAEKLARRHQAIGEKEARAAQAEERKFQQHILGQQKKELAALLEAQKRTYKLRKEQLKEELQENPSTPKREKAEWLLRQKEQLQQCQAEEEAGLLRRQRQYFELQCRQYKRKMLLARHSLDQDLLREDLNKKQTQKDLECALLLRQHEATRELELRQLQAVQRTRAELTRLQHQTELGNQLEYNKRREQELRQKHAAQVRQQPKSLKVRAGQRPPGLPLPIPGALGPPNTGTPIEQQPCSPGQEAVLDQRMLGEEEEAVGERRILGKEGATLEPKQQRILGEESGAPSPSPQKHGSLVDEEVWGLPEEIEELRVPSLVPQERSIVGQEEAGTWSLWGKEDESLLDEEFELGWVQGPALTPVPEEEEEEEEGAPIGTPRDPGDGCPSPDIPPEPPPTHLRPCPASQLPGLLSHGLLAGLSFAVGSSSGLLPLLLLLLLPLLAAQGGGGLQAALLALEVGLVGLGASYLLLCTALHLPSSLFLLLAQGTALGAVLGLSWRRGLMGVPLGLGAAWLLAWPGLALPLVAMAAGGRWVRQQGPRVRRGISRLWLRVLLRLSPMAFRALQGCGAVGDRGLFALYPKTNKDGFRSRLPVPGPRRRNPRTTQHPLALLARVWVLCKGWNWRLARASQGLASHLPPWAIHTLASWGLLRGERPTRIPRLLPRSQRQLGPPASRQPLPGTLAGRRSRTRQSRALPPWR
Sequence of Mast/stem cell growth factor receptor Kit (Homo sapiens), P10721 [D816H] (P10721 whole entry D816H, the tested form may be a part): as the sequence (P10721 whole entry, the tested form may be a part) above, with D816H counted along it

Take `C=CC(=O)Nc1ccccc1Nc1nc(Nc2ccc(N3CCN(C)CC3)cc2)ncc1C(=O)Nc1c(C)cccc1Cl`: the Activity in assay [1] amounted to 93%; in assay [2] it was 5.1%; in assay [3], 100%; in assay [4] it was 100%; in assay [5], 94%; in assay [6], 100%. The Activity in assay [7] worked out at 41%; in assay [8], 100%; in assay [9], 98%; in assay [10], 100%; in [11], 80%; in [12], 100%. Also, the Activity stood at 85% in assay [13]; 92% in [14]; 100% in [15]; 92% in assay [16]; 100% in assay [17]; 65% in [18]. For the same compound, the Activity in assay [19], in assay [20] and in [21] was 100% in each case.
